How the values were obtained:
[1] = Inhibition of VOC channel-mediated calcium influx in […] PC12-h5 cells; assay type: cell-based; conditions: Rattus norvegicus, PC-12
Procedure, shortened: (§1)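 PC12-h5 cells (1 × 10⁶ cells/ml) loaded with 1 µM Fura-2/AM for 45 min at room temperature in HEPES buffer pH 7.4, then washed. Depolarized with 50 mM KCl for 20 min. Intracellular Ca²⁺ measured at the 20 min endpoint from the 340/380 nm excitation ratio (500 nm emission), with compound autofluorescence subtracted.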

[2] = system: Jurkat; assay: Selectivity ratio of IC50 for VOC channel in […] PC12-h5 cells over IC50 for CRAC channel in human Jurkat cells
[3] = Inhibition of CRAC channel-mediated calcium influx in human Jurkat cells; assay type: cell-based
Procedure, shortened: (§2)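 Jurkat cells (2 × 10⁶ cells/ml) loaded with 1 µM Fura-2/AM for 45 min at room temperature in HEPES buffer pH 7.4 (NaCl 137, KCl 5.8, MgCl₂ 1, CaCl₂ 2.5, glucose 5, HEPES 10 mM), then washed. Thapsigargin-induced Ca²⁺ influx read by 340/380 nm excitation, 500 nm emission, with cell-free compound fluorescence subtracted. IC50 taken from percent inhibition.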

[4] = system: Mus musculus; assay: Inhibition of trinitrochlorobenzene-induced contact hypersensitivity in 1 hr before pretreated CD1 mouse assessed as ear swelling at 30 mg/kg, po; assay type: functional
Procedure, shortened: (§3)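 Mice challenged with TNCB on both sides of the ear pinna. Compound given orally 1 h before TNCB exposure, with 0.5% MC vehicle given orally to control animals. Ear thickness measured by dial gauge 24 h after challenge and swelling calculated from the pre-exposure value.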

[5] = system: Jurkat; assay: Inhibition of PHA-induced IL2 production in human Jurkat T lymphocytes; assay type: functional, cell-based
Procedure, shortened: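 Jurkat T cells (5 × 10⁶ cells/ml) stimulated with PHA (20 µg/ml) for 20 h. IL-2 in the supernatant quantified by human IL-2 ELISA.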

[6] = system: Jurkat; assay: Inhibition of CRAC channel-mediated calcium influx in human Jurkat cells at 10 uM; assay type: cell-based; procedure, shortened: as §2
[7] = system: PC-12; assay: Inhibition of VOC channel-mediated calcium influx in […] PC12-h5 cells at 10 uM; assay type: cell-based; conditions: Rattus norvegicus; procedure, shortened: as §1
[8] = system: Rattus norvegicus; assay: Inhibition of ovalbumin-induced airway eosinophilia in BN rat po dosed 1 hr before antigen challenge assessed as number of eosinophils in bronchoalveolar levage fluid after 24 hrs; assay type: functional; conditions: Lung
Procedure, shortened: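 Sensitized rats were challenged 3 weeks later with aerosolized 1% (w/v) ovalbumin for 15 min. Compound given orally 1 h before exposure. BAL performed 24 h after challenge. Total white cells counted with a blood cell counter. Eosinophils identified morphologically on smears and eosinophil number per animal calculated. ED50 derived.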

[9] = system: Mus musculus; assay: Inhibition of trinitrochlorobenzene-induced contact hypersensitivity in 1 hr before orally pretreated CD1 mouse assessed as ear swelling; assay type: functional; conditions: CD1, po; procedure, shortened: as §3

Row | SMILES | IC50 [1] | IC50 [3] | IC50 [5] | Ratio IC50 [2] | inhibition in vivo at 30 mg/kg [4] | inhibition [6] | inhibition [7] | ED50 [8] | ED50 [9]
1 | O=C(Nc1ccc(-n2nc(C(F)(F)F)cc2C(F)(F)F)cc1)c1cnccc1C(F)(F)F | 2000 nM | 430 nM | – | 5 | – | – | – | – | –
2 | O=C(Nc1ccc(-n2nc(C(F)(F)F)cc2C(F)(F)F)cc1)c1ccccn1 | – | – | – | – | – | 14% | – | – | –
3 | Cc1ccc(-c2cc(C(F)(F)F)nn2-c2ccc(NC(=O)c3snnc3C)cc2)cc1 | 2500 nM | 720 nM | – | 3.5 | – | – | – | – | –
4 | Cc1nnsc1C(=O)Nc1ccc(-n2nc(C(F)(F)F)cc2Cl)cc1 | 2900 nM | 82 nM | 15 nM | 35 | 42% | – | – | – | –
5 | O=C(Nc1ccc(-n2nc(C(F)(F)F)cc2C(F)(F)F)cc1)c1cnccc1O | – | – | – | – | – | 21% | – | – | –
6 | O=C(Nc1ccc(-n2nc(C(F)(F)F)cc2C(F)(F)F)cc1)c1cccnc1Cl | 4500 nM | 240 nM | – | 19 | – | – | – | – | –
7 | Cc1nnsc1C(=O)Nc1ccc(-n2nc(C(F)(F)F)cc2Br)cc1 | 2600 nM | 92 nM | 5.9 nM | 28 | 8.3% | – | – | – | –
8 | Cc1nnsc1C(=O)Nc1ccc(-n2ccc(C(F)(F)F)n2)cc1 | – | – | – | – | – | 40% | – | – | –
9 | Cc1nnsc1C(=O)Nc1ccc(-n2nc(C(F)(F)F)c3c2CCC3)cc1 | 3500 nM | 400 nM | – | 8.8 | – | – | – | – | –
10 | Cc1ccnc(C)c1C(=O)Nc1ccc(-n2nc(C(F)(F)F)cc2C(F)(F)F)cc1 | – | 1600 nM | – | – | – | – | – | – | –
11 | Cc1nnsc1C(=O)Nc1ccc(-n2nc(C(F)(F)F)cc2C(F)(F)F)cc1 | 4700 nM | 150 nM | 17 nM | 31 | 100% | – | – | 2.4 mg/kg | 1.1 mg/kg
12 | O=C(Nc1ccc(-n2nc(C(F)(F)F)cc2C(F)(F)F)cc1)c1cccnc1O | – | 3300 nM | – | – | – | – | – | – | –
13 | O=C(Nc1ccc(-n2nc(C(F)(F)F)cc2C(F)(F)F)cc1)c1nccs1 | – | 460 nM | – | > 22 | – | – | 37% | – | –
14 | O=C(Nc1ccc(-n2nc(C(F)(F)F)cc2C(F)(F)F)cc1)c1c[nH]cn1 | – | – | – | – | – | 29% | – | – | –
15 | Cc1nnsc1C(=O)Nc1ccc(-n2nc(C(F)(F)F)cc2C)cc1 | – | 220 nM | 18 nM | > 45 | 24% | – | 46% | – | –
16 | Cc1nnsc1C(=O)Nc1ccc(-n2nc(C(F)(F)F)cc2C#N)cc1 | – | 220 nM | – | > 45 | – | – | 45% | – | –

Now from value to compound, other results behind:

Row | IC50 [1] | IC50 [3] | IC50 [5] | SMILES | Ratio IC50 [2] | inhibition in vivo at 30 mg/kg [4] | inhibition [6] | inhibition [7] | ED50 [8] | ED50 [9]
17 | 2400 nM | 780 nM | – | Nc1ccncc1C(=O)Nc1ccc(-n2nc(C(F)(F)F)cc2C(F)(F)F)cc1 | 3.1 | – | – | – | – | –
18 | 5100 nM | 160 nM | 18 nM | O=C(Nc1ccc(-n2nc(C(F)(F)F)cc2C(F)(F)F)cc1)c1cnccc1Cl | 32 | -18% | – | – | – | –
19 | – | 220 nM | 94 nM | Cc1ccc(C(=O)Nc2ccc(-n3nc(C(F)(F)F)cc3C(F)(F)F)cc2)cn1 | > 45 | 46% | – | 27% | – | –
20 | 10000 nM | 240 nM | 16 nM | O=C(Nc1ccc(-n2nc(C(F)(F)F)cc2C(F)(F)F)cc1)c1ccncc1 | 42 | 25% | – | – | – | –
21 | 6300 nM | 290 nM | – | Cc1ccncc1C(=O)Nc1ccc(-n2nc(C(F)(F)F)cc2C(F)(F)F)cc1 | 20 | – | – | – | – | –
22 | – | 290 nM | 33 nM | Cc1cc(C)c(C(=O)Nc2ccc(-n3nc(C(F)(F)F)cc3C(F)(F)F)cc2)cn1 | > 34 | 64% | – | 41% | 1.3 mg/kg | –
23 | – | 270 nM | 160 nM | Nc1cncc(C(=O)Nc2ccc(-n3nc(C(F)(F)F)cc3C(F)(F)F)cc2)c1 | > 37 | 59% | – | 14% | 4.4 mg/kg | –
24 | 10000 nM | 960 nM | – | O=C(Nc1ccc(-n2nc(C(F)(F)F)cc2C(F)(F)F)cc1)c1cncs1 | 10 | – | – | – | – | –
25 | 4800 nM | 230 nM | – | COc1ccncc1C(=O)Nc1ccc(-n2nc(C(F)(F)F)cc2C(F)(F)F)cc1 | 21 | – | – | – | – | –
26 | – | 77 nM | 18 nM | O=C(Nc1ccc(-n2nc(C(F)(F)F)cc2C(F)(F)F)cc1)c1cncc(F)c1 | > 130 | 44% | – | 27% | – | –
27 | – | 250 nM | 93 nM | O=C(Nc1ccc(-n2nc(C(F)(F)F)cc2C(F)(F)F)cc1)c1cccnc1 | > 40 | 62% | – | 30% | – | –
28 | 2900 nM | 120 nM | – | COc1ncccc1C(=O)Nc1ccc(-n2nc(C(F)(F)F)cc2C(F)(F)F)cc1 | 24 | – | – | – | – | –
29 | – | 150 nM | 24 nM | O=C(Nc1ccc(-n2nc(C(F)(F)F)cc2C(F)(F)F)cc1)c1cncc(Br)c1 | > 67 | 17% | – | 29% | – | –
30 | – | 110 nM | 34 nM | O=C(Nc1ccc(-n2nc(C(F)(F)F)cc2C(F)(F)F)cc1)c1cncc(Cl)c1 | > 91 | 42% | – | 31% | – | –
31 | 3100 nM | 210 nM | – | Cc1cncc(C(=O)Nc2ccc(-n3nc(C(F)(F)F)cc3C(F)(F)F)cc2)c1 | 15 | – | – | – | – | –

Reference: ChEMBL document CHEMBL1142507, “Novel potent and selective Ca2+ release-activated Ca2+ (CRAC) channel inhibitors. Part 3: synthesis and CRAC channel inhibitory activity of 4'-[(trifluoromethyl)pyrazol-1-yl]carboxanilides” (Bioorg Med Chem, 2008)
